# Assay outcomes deposited in PubChem BioAssay by Johns Hopkins Ion Channel Center.
# Compounds with a hit are over-represented: about 2.3% of the library has one in this group of screens.
# TRPC4 potent: allosteric potentiators of mouse TRPC4 channel. Q9QUQ5. HEK293 TRPC4beta/mu-opioid, DAMGO EC20, Fluo-4 Ca2+ flux; hits give high values. B-score at 10 µM. actives 0.42% (n = 310,000);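 active means B-score of calcium response area above 5 SD of library B-scores, with initial fluorescence ratio within 5 SD of library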
# Target sequence (Q9QUQ5 whole entry, looked up): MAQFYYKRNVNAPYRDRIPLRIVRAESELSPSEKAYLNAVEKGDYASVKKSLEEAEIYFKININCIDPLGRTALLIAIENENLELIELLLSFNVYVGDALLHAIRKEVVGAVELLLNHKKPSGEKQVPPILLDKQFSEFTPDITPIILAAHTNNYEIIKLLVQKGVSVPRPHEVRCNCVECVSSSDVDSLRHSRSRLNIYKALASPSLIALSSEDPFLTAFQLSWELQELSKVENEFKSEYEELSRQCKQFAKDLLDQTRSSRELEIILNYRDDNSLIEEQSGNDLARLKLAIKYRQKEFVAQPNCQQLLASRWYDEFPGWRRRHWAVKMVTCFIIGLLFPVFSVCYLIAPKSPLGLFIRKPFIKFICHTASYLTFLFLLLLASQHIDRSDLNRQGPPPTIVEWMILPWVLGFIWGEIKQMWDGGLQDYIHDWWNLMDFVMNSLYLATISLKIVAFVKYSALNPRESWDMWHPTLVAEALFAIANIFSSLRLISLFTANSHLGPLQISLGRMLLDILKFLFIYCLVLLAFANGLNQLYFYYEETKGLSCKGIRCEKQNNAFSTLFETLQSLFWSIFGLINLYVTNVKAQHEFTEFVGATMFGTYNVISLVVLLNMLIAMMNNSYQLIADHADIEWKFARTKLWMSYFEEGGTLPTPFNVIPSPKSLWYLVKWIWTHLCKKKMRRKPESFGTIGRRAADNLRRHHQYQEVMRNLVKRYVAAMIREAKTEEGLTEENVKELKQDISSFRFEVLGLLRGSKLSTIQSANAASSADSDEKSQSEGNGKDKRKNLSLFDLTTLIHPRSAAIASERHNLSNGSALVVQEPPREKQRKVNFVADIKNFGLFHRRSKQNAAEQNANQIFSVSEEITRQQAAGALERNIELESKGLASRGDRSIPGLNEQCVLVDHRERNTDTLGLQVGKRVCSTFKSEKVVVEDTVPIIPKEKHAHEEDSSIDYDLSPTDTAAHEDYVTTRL
# TRPC4 agonist: activators of mouse TRPC4 channel. actives 0.49% (n = 310,000). B-score at 10 µM. AID 2237. HEK293 TRPC4beta/mu-opioid, Fluo4 calcium fluorescence; hits give high values. Q9QUQ5;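 active means B-score above 5 SD of library B-scores, and initial fluorescence ratio not above library mean plus 5 SD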;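 further: positive B-score marks a calcium rise read as TRPC4 activation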
#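 Incubation: 45 min room-temperature Fluo4 loading, 110 s read / System: HEK293 cells stably co-expressing mouse TRPC4beta and mu-opioid receptor / Signal: Fluo4 fluorescence, kinetic / Control set: buffer (low) and maximal DAMGO (high) / Measure: integrated baseline-normalised fluorescence ratio, converted to per-well B score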
# TRPC4 inh: blocks the mouse TRPC4 cation channel; AID 2247; actives 0.39% (n = 300,000); Q9QUQ5; B-score at 10 µM; HEK293 TRPC4beta/mu-opioid, DAMGO-evoked Fluo4 calcium flux; hits give low values;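 active means B-score over 3 SD under the library average, no early fluorescence shift, positive overall ratio signal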
#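 System: stable TRPC4beta/mu-opioid receptor HEK293 cells; Dosing: single-point compound dosing; Measured by: Fluo4 Ca2+ flux fluorescence; Read-out basis: per-well B score of integrated baseline-normalized Fluo4 ratio.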
# TRPC6 act: activates the mouse TRPC6 cation channel; Q61143; HEK293-TRPC6 membrane potential dye fluorescence; hits give high values; B-score at 10 µM; actives 0.13% (n = 310,000);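 active means B-score of the integrated fluorescence ratio above library mean plus 3 SD, and starting fluorescence ratio within library mean plus 5 SD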;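 further: higher score means more depolarization so channel activation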
# TRPC6 inh: blocks the mouse TRPC6 cation channel; Q61143; HEK293-TRPC6, membrane potential dye, ACh-evoked depolarization; hits give low values; AID 2553; actives 1.1% (n = 310,000); B-score at 10 µM;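 active means B-score under library mean minus 3 SD, initial fluorescence not abnormally high, positive integrated signal ratio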;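 further: B-score derived from integrated fluorescence ratio over the kinetic read; more negative B-score means stronger inhibition of depolarization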
# Numbers stand for hits; – = inactive.
SMILES,TRPC4 potent,TRPC4 agonist,TRPC4 inh,TRPC6 act,TRPC6 inh
CNC(=O)NC(=O)COc1ccc2oc3c(c2c1)CCCC3,–,–,–,–,–
COc1ccc(CCNC(=O)CSc2nnc(-c3ccco3)c(-c3ccco3)n2)cc1OC,–,–,–,–,–
Cc1ccn2cc(CCNC(=O)C3CC=CCC3C(=O)O)nc2c1 (stereo unspecified),–,202,–,–,–
CCOc1cc(CNCC(C)C)cc(Cl)c1OCc1ccccc1,–,–,–,–,–
COc1ccc2c(C)cc(N3CCN(Cc4ccccc4)CC3)nc2c1,–,–,–,–,–
CCN1CCN(c2ccc(S(=O)(=O)N3CCCCC3)cc2NC(=O)c2cccc(OC(F)F)c2)CC1,19,–,–,–,–
COc1ccc(C2NCCc3c2[nH]c2ccccc32)cc1CN1CCc2cc(OC)c(OC)cc2C1C (stereo unspecified),–,47,-8,–,–
CCN(c1ccccc1)S(=O)(=O)c1ccc2c(c1)N(C(C)=O)CCS2,–,–,–,–,–
CC(=O)Oc1c(C)c(OC(C)=O)c2c(c1C(C)=O)OC1CC(=O)C(C(C)=O)=C(O)C21C (stereo unspecified),–,–,–,–,–
COc1ccc(C2(C)NC(=O)N(CC(=O)Nc3cccnc3Cl)C2=O)cc1 (stereo unspecified),–,–,–,–,–
Cc1cc(C(=O)CN2C(=O)NC(CC(C)C)C2=O)c(C)n1-c1ccccc1F (stereo unspecified),–,–,–,–,–
CCOC(=O)C1(Cc2cccc(F)c2)CCN(Cc2c(C)nn(CC)c2C)CC1,–,–,-6,–,–
Cc1cc(C)c(S(=O)(=O)N2CCN(C)CC2)c(C)c1,21,–,–,–,–
Cc1cc(NC(=O)CSCC(=O)Nc2ccc(Cl)c(C(F)(F)F)c2)no1,–,–,-5,–,–
Cc1cccc(OC(C)C(=O)N2CCN(Cc3ccc4c(c3)OCO4)CC2)c1 (stereo unspecified),–,–,–,–,–
CC(C)CN(CC(C)C)c1nc(N)c(C#N)c(CC#N)c1C#N,–,–,-6,–,–
Cn1c(N2CCN(C(=O)NCc3ccccc3)CC2)nc2ccccc21,–,–,–,–,–
CCCN1Cc2cccc(C(=O)N3CCN(c4cc(Cl)ccc4C)CC3)c2C1=O,15,–,–,–,–
CC(=O)Nc1ccc(/C=N/Nc2nc3ccccc3[nH]2)cc1,–,–,–,–,–
CC12CCC(=O)N1C(C(=O)OCC(=O)Nc1sccc1C#N)CS2 (stereo unspecified),–,–,–,–,–
COc1ccccc1C(=O)NNC(=S)NC(=O)c1cc(OC)c(OC)c(OC)c1,–,62,–,–,–
CN(C)CCCNc1c2c(nc3ccccc13)CCC2,–,–,–,–,–
O=C(CNC(=O)c1ccccc1)NCCc1ccc(O)c(O)c1,–,–,–,–,–
COc1ccccc1C1CCN(c2cc(O)ccc2[N+](=O)[O-])CC1,13,–,-5,–,–
CC1(C)CC(=O)C(C(C2=C(O)CC(C)(C)CC2=O)c2ccc(Br)s2)C(=O)C1 (stereo unspecified),10,–,–,–,–
SMILES,TRPC4 potent,TRPC4 agonist,TRPC4 inh,TRPC6 act,TRPC6 inh
O=C(CN(c1ccc(F)cc1)S(=O)(=O)c1ccccc1)N1CCOCC1,–,–,–,–,–
Cc1cc(N2CCN(c3nc(-c4ccccc4)cs3)CC2)c2ccccc2n1,–,–,–,–,–
CCOc1cccc(/C=C/c2cc(C(=O)O)c3ccccc3n2)c1OC,–,–,–,–,–
CNc1nc(Cl)c(SC)c(NCc2cccc(OC)c2)n1,–,–,–,–,–
CCOC(=O)CN1N=C(/C=C/c2ccc(C(C)C)cc2)CCC1=O,11,–,–,–,–
Cc1ccccc1NC(=O)NCCCN1CCN(c2ccccc2)CC1,–,–,–,–,–
CCCC1=[N+](CC(=O)c2ccc(C)cc2)CCn2cccc21,–,–,-6,–,–
O=C(NCCCN1CCOCC1)C1CCN(S(=O)(=O)c2c(Cl)cccc2Cl)CC1,15,–,–,–,–
O=C(C(=O)N1CCCC1)c1c(-c2ccccc2)[nH]c2ccccc12,–,–,–,–,–
N#Cc1cnn(-c2nc3sc4c(c3c(=O)[nH]2)CCCC4)c1N,–,–,–,–,–
COc1ccc(OC)c(-n2c(CNC3CCN(Cc4ccccc4)CC3)nc3ccccc3c2=O)c1,–,73,–,–,–
CC(C)(C)c1ccc(C(=O)Nc2cccc3c(=O)[nH][nH]c(=O)c23)cc1,–,–,–,–,–
O=C(NC(C(=O)N/N=C/c1ccncc1)c1n[nH]c(=O)c2ccccc12)c1ccccc1 (stereo unspecified),–,–,–,–,–
CCN(CC)CCNC(=O)c1cc2c(-c3cccc(OC)c3)nn(C)c2s1,17,–,–,–,–
NC(=O)COC(=O)c1ccccc1Oc1ccccc1,–,–,–,–,–
Cc1ccccc1C(=O)Nc1ccc(C(=O)N/N=C/c2ccncc2)cc1,–,–,-6,–,–
Cc1ccc(C(=O)NNC(=O)C2CSC3(C)CCC(=O)N23)cc1 (stereo unspecified),24,–,–,–,–
CCN1CCN(S(=O)(=O)c2ccc(Cl)c(C(=O)Nc3nnc(C)s3)c2)CC1,–,50,–,–,–
Cc1c(-c2ccccc2)nc2ccccc2c1C(=O)O,–,–,–,–,–
O=C(c1ccc(C(F)(F)F)cc1)N1CCC(=O)N(C(COCc2ccccc2)Cc2ccccc2)CC1 (stereo unspecified),–,–,–,–,–
COc1ccc(NC(C)=O)cc1NC(C)C(=O)Nc1cc(C(F)(F)F)ccc1N1CCOCC1 (stereo unspecified),27,–,–,–,–
CCN(C(=O)CSc1nnc(NC2CCCCC2)s1)C1CCS(=O)(=O)C1 (stereo unspecified),–,–,–,–,–
CCCCn1nnc(NC(=O)c2ccc([N+](=O)[O-])cc2Cl)n1,–,–,–,–,–
CCN1CCN(c2ccc(S(=O)(=O)N3CCOCC3)cc2NC(=O)/C=C/c2ccc([N+](=O)[O-])cc2)CC1,–,–,–,–,–
CCc1ccc(OCCOCC(O)CNC2CCCC2)cc1 (stereo unspecified),–,–,-5,–,–
SMILES,TRPC4 potent,TRPC4 agonist,TRPC4 inh,TRPC6 act,TRPC6 inh
O=[N+]([O-])c1ccc(-c2ccc(S(=O)(=O)NCCN3CCCC3)cc2)cc1,–,–,–,–,–
COc1ccc(-n2c3c(cc(C(=O)NCc4ccco4)c2=O)C(=O)CC(C)(C)C3)cc1,–,–,-7,–,–
COc1ccc(C2C(O)C(c3c[nH]c4ccccc34)=NN2C(=O)CCl)cc1 (stereo unspecified),21,–,–,–,–
Cc1ccc(S(=O)(=O)N2CCC(N3CCN(C)CC3)CC2)cc1Cl,35,–,–,–,–
O=C(NNC(=S)NC(=O)c1ccccc1)c1ccc([N+](=O)[O-])cc1,–,56,–,–,–
CC(C)Oc1cccc(C(=O)C2CCCN(Cc3cnn(C(C)C)c3)C2)c1 (stereo unspecified),–,–,-6,–,–
CCOC(=O)CSc1nc2c(sc(=S)n2Cc2ccco2)c(=O)n1-c1ccccc1,–,–,-6,–,–
